Laboratory results published in paper PMC4235474 (Clinical Pharmacology : Advances and Applications, 2014).
“And” between values parts separate entries of the source, which are not always exact repeats. Identical values can stand only once. Like-named read-outs stand apart in the source and are kept apart here. Marks after values point to notes of the source that are not given here.

Tests used:
healthy subjects = experiment: Safety and tolerability; format: in vivo, human; conditions: for deaths or serious AEs: during the study; for number of subjects reporting AEs: of 14 subjects; for tolerability: rivaroxaban 10 mg QD, apixaban 2.5 mg BID for 4 days
Method in brief: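 Randomized open-label two-period crossover in healthy volunteers housed in a clinical unit. Each took two oral factor Xa inhibitors for 4 days: one at 2.5 mg twice daily, the other at 10 mg once daily. Physical exam, vital signs, 12-lead ECG and blood/urine labs were done at screening, before each period and at discharge. AEs were monitored throughout, MedDRA-coded, and graded for severity, onset, drug relationship and outcome.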

[1] = cited from earlier work
[2] = Multiple-dose steady-state plasma pharmacokinetics; format: in vivo, healthy subjects (human); conditions: for Coefficient of variation (intersubject variability) for exposure parameters (AUC0–24, Cmax, Cmin): apixaban 2.5 mg BID
[3] = cited from earlier work; for fluctuation in mean concentrations / mean terminal half-life: apixaban 2.5 mg BID, multiple ascending dose study
factor Xa = factor Xa (Bos taurus, UniProt P00743); experiment: Steady-state plasma anti-factor Xa activity; format: in vivo, healthy subjects (human); conditions: for slope of concentration–AXA linear regression: AXA versus plasma concentration, P<0.0001 between drugs; for intercept in regression equation anti-FXa vs plasma concentration / slope in regression equation anti-FXa vs plasma concentration: Figure 4 regression equation; for AXA Tpeak median (min–max): time of peak anti-FXa activity, day 4 steady state; for AXA AUC(0–24) G mean (CV): 0 to 24 hours after morning dose, rivaroxaban 10 mg QD
Sequence of factor Xa (P00743 234-492 limits assumed): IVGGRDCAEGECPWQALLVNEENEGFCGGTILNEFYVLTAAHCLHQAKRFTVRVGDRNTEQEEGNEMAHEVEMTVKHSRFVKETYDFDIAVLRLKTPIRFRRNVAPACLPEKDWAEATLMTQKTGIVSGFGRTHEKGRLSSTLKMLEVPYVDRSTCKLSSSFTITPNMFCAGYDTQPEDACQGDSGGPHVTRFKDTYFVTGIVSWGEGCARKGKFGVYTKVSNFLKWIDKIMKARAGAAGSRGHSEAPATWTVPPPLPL
Sequence of factor Xa (P00743 41-180 partner limits assumed): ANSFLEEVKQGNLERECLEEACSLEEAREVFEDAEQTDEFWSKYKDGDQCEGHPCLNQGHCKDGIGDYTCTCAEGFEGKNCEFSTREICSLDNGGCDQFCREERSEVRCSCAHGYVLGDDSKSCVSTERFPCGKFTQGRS

prothrombin time = conditions: at a concentration of 1,000 ng/mL; cited from earlier work
[4] = VTEp patients; cited from earlier work
[5] = day 4 steady state, rivaroxaban 10 mg QD
[6] = day 4 steady state, rivaroxaban 10 mg QD, apixaban 2.5 mg BID oral, N=14

## COc1ccc(-n2nc(C(N)=O)c3c2C(=O)N(c2ccc(N4CCCCC4=O)cc2)CC3)cc1 [Apixaban, apixaban]
Healthy subjects
  deaths or serious AEs: No deaths or serious AEs
  number of subjects reporting AEs: eight
  tolerability: well-tolerated
[1]
  Protein binding: ~ 87%
[2]; after last dose on day 4 (apixaban: evening dose; rivaroxaban: morning dose), N=14
  T1/2 Mean (SD), terminal half-life: 8.65 (2.19) ^* h
[2]; [5]
  Coefficient of variation (intersubject variability) for exposure parameters (AUC0–24, Cmax, Cmin): 20%–24%
[2]; [6]
  Cmax G mean (%CV): 80.5 (23) ng/mL
[2]; human, plasma, oral
  Tmax: 2 h
[2]; human, plasma, oral, 2.5 mg
  AUC(0-t): 527 ng·h/mL
[3]; BID dosing
  time to steady state: 2 to 3 days
[3]; Japanese subjects
  fluctuation in mean concentrations: ~ 4.2
  mean terminal half-life: 9.7 h
[3]; Western subjects
  fluctuation in mean concentrations: ~ 3.0
  mean terminal half-life: 8.1 h
[3]
  terminal half-life: ~ 12 hours
  time to maximal plasma concentrations after administration: ~ 3 hours
[3]; following BID dosing
  accumulation: < 2 fold
[3]; not significantly influenced by dose or meals
  bioavailability: ~ 50%
Factor Xa; 0 to 12 hours after morning dose, day 4, apixaban 2.5 mg BID, N=14
  AXA AUC(0–12) G mean (CV): 7.42 (21) IU · h/mL
Factor Xa
  slope of concentration–AXA linear regression: 0.0134 IU/ng
  intercept in regression equation anti-FXa vs plasma concentration: 0.02753
  slope in regression equation anti-FXa vs plasma concentration: 0.01342
Factor Xa; determined after evening dose on day 4, apixaban 2.5 mg BID
  AXA T1/2 Mean (SD): 8.9 h and 8.91 (2.46) ^‡ h
Factor Xa; N=14
  AXA Tpeak median (min–max): 2.00 (1.00–3.00) h
Factor Xa; N=14, listed as apixaban
  AXA Tpeak median (min–max): 2 h

## O=C(NC[C@H]1CN(c2ccc(N3CCOCC3=O)cc2)C(=O)O1)c1ccc(Cl)s1 [Rivaroxaban, rivaroxaban]
Healthy subjects; after start of study medication, 14 subjects, all mild
  number of AEs reported: Twelve
Healthy subjects
  deaths or serious AEs: No deaths or serious AEs
  number of subjects reporting AEs: seven
  tolerability: well-tolerated
[1]
  Protein binding: ~ 93%
[2]; daily AUC
  AUC0–24 at steady state, rivaroxaban higher than apixaban: ~ 17%
[2]; day 4
  Cmax, rivaroxaban relative to apixaban (higher): ~ 2 fold
  Cmin, rivaroxaban lower than apixaban: ~ 40%
[2]; [5]
  Coefficient of variation (intersubject variability) for exposure parameters (AUC0–24, Cmax, Cmin): 29%–46%
[2]; [6]
  Cmin G mean (%CV): 10.1 (39) ng/mL
[2]; geometric mean ratio, 90% CI: 2.82–4.61
  Cmax/Cmin ratio, rivaroxaban relative to apixaban: 3.6 fold
Prothrombin time
  effect in the prothrombin time assay: greater effect than apixaban
[4]
  Cmax/Cmin ratio: ~ 7
[3]
  terminal half-life: ~ 10 hours
  time to maximal plasma concentrations after administration: ~ 3 hours
[3]; depending on dose and administration with a meal
  bioavailability: 66%–100%
[3]; following QD administration
  accumulation: does not show appreciable accumulation
[3]; rivaroxaban 5 mg QD, healthy subjects
  half-life: 8.4 h
Factor Xa; day 4, apixaban 2.5 mg BID, N=14
  AXA AUC(0–24) G mean (CV): 17.8 (29) IU · h/mL
Factor Xa; day 4, apixaban 2.5 mg BID, N=14, listed as rivaroxaban
  AXA AUC(0–24) G mean (CV): 17.8 IU · h/mL
Factor Xa
  slope of concentration–AXA linear regression: 0.0172 IU/ng
  intercept in regression equation anti-FXa vs plasma concentration: −0.03215
  slope in regression equation anti-FXa vs plasma concentration: 0.01719
Factor Xa; geometric mean
  AXA AUC(0–24), rivaroxaban higher than apixaban: ~ 34%
Factor Xa; steady state
  AXA AUC(0–24), rivaroxaban relative to apixaban (higher): ~1.3 fold
  Peak AXA, rivaroxaban relative to apixaban (higher): ~ 2.5 fold
  trough AXA, rivaroxaban lower than apixaban: ~ 30%
Factor Xa; N=14
  AXA Tpeak median (min–max): 2.00 (1.00–3.00) h
Factor Xa; N=14, listed as rivaroxaban
  AXA Tpeak median (min–max): 2 h
